High-throughput results deposited in PubChem by several laboratories.
Runt-CBFb FRET – blocks binding of human RUNX1 Runt domain to CBFb; Cerulean-Runt/Venus-CBFb FRET ratio 530/480, 1 h; inhibition, % at 20 µM; AID 1496; Q01196+Q13951; actives 0.46% (n = 220,000);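 active = inhibition over about 50% at 20 µM in the single-dose screen, limit read from the data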;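 also: 0% = DMSO wells and 100% = excess unlabeled CBFb competitor control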
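Assay system: Cerulean-Runt domain fusion protein, energy donor; Signal: fluorescence energy transfer, 422 nm excitation, 530/480 nm emission; Timing: 1 h compound exposure, room temperature; Control set: unlabeled CBFb; Medium: Tris buffer pH 7.5 with salts and BSA; Compound: single test concentration of 20 µM, 1% DMSO final; Probe or stimulus: Venus-CBFb 100 nM.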
CaV13 FRET inh – Primary screen for inhibitors of IQ motif and Ca2+-dependent inactivation inhibitor domain binding in CACNA1D, Förster resonance energy transfer in living cells, …. inhibition, % at 12.3 µM. actives 0.098% (n = 340,000). HEK cells, CFP/YFP FRET ICDI-IQ, plate reader, 10 min; percent FRET-ratio fall versus neutral wells;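 active = mean replicate inhibition of at least 30% and at least 1% of replicates passing that level; inconclusive = only one of the two criteria is met; inactive = neither criterion is met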;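 also: 0% = median of the neutral control wells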
RanGTP-Imp inh – inhibitors of RanGTP-importin-beta interaction, primary screen, biochemical, FRET, CFP-Ran, YFP-importin-beta, homogeneous; inhibition, % (test concentration not listed); cell-free CFP-Ran/YFP-importin-beta FRET ratio; AID 2216; actives 1.1% (n = 300,000);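 active = more than half of the replicate wells show a fall in the fluorescence ratio signal beyond about 16%, limit read from the data, passing the limit was not always enough; inconclusive = exactly half of the replicate wells pass the set limit; inactive = fewer than half of replicates pass the limit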;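 also: 0% = DMSO wells and 100% = Ran loaded with GDP instead of GTP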
Hck Nef HTS – inhibitors of human Hck kinase activated by Nef. actives 0.68% (n = 220,000). P08631. inhibition, % at 20 µM. Recombinant Hck-YEEI plus Nef, Z-Lyte FRET kinase assay;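 active = Hck-Nef kinase inhibition above about 50%, limit read from the data; inactive = inhibition below that limit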;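 also: 0% = DMSO with Hck plus Nef and 100% = Hck alone without Nef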
Target sequence (P08631 whole entry, looked up): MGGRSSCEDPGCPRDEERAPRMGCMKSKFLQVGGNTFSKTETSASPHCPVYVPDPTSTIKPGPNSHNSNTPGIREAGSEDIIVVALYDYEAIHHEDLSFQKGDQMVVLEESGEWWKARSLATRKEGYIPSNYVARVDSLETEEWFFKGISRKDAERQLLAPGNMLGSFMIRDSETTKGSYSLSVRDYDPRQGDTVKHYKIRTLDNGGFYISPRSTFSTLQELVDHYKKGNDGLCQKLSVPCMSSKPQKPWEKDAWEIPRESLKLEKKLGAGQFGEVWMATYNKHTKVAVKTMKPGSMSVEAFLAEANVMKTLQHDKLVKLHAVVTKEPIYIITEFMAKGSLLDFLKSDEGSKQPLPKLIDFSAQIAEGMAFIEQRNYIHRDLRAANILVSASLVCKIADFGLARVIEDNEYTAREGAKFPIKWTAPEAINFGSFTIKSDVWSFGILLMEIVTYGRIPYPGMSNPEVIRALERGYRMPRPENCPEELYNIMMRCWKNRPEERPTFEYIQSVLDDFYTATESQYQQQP
Runt-SMMHC FRET – Runt domain-CBFb-SMMHC interaction inhibition; Q01196+Q13951; Cerulean-Runt/Venus-CBFb-SMMHC FRET ratio 530/480, 1 h; inhibition, % at 20 µM; actives 0.74% (n = 220,000); AID 1434;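 active = mean inhibition across duplicate retests at 20 µM reaching about 50%, limit read from the data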;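 also: 0% = DMSO wells and 100% = wells with excess untagged CBFb-SMMHC; inhibitors lower the FRET ratio by blocking Runt binding to CBFb-SMMHC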
Hck-Nef confirm – Hck-Nef kinase inhibition, confirmation | shares compounds with Hck Nef HTS | Recombinant Hck-YEEI:Nef, Z-Lyte FRET kinase assay | calls only at 10 µM | actives 28% (n = 1,300) | AID 463188;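 active = average inhibition of at least 50%, with Z-scores no higher than 3 in both the phospho-tyrosine peptide and fluorescence counterscreens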
An asterisk follows results filed as active; i = inactive; ? = inconclusive; nt = no result shown; + = active, no number. A selection: hits, their analogues and other compounds. The true share with any hit is near 1.5%.

SMILES	Runt-CBFb FRET	CaV13 FRET inh	RanGTP-Imp inh	Hck Nef HTS	Runt-SMMHC FRET	Hck-Nef confirm
CCOC(=O)c1c(NC(NC(=O)CF)C(Cl)(Cl)Cl)sc2c1CCCC2 (stereo not given)	1.9	-8.3	0.4	2.8	4.8	nt
CCCNC(=O)c1c(N)n(CC2CCCO2)c2nc3ccccc3nc12 (stereo not given)	3.6	nt	-3.1	57.3*	77.9*	nt
O=C1NC(=O)N(c2ccc(Cl)cc2)C(=O)/C1=C/c1coc2ccc(O)cc2c1=O	6.2	-1.6	4.7	74.7*	-13.6	+
CN(C)c1ccc(/C=C2/C(=N\O)C3CCN2CC3)cc1	1.2	-4.8	56.9*	-7.8	28.7	nt
O=c1c2ccccc2nc(SCC2CCCCO2)n1-c1ccccc1 (stereo not given)	-1.1	-9.1	-0.2	4.9	0.2	nt
O=CC(Cl)P(=O)(N1CCOCC1)N1CCOCC1 (stereo not given)	0.5	-18.8	5.2	19.2	2.8	nt
Cc1ccc(/C=C2/C(=O)NC(=O)N(CCc3ccc(F)cc3)C2=O)o1	4.8	-1.0	4.9	16.4	1.7	nt
Cc1cc(=O)oc2cc3c(cc12)CCCN3	nt	13.2	84.4*	nt	nt	nt
O=C1NC(=O)N(c2ccccc2)C(=O)/C1=C/c1ccoc1	-49.2	-5.1	nt	18.4	-144.5	nt
O=C1NC(=O)N(c2ccccc2)C(=O)/C1=C/c1coc2ccc(O)cc2c1=O	4.9	-6.5	-0.3	86.5*	-13.8	+
O=C1NC(=O)N(CCc2ccc(F)cc2)C(=O)/C1=C/c1cccs1	nt	-6.8	?	149.0*	19.4	+
O=C1NC(=O)N(CCc2ccc(F)cc2)C(=O)/C1=C/c1ccco1	nt	11.5	-4.6	167.3*	5.5	+
COc1cc(OC)c(OC)cc1/C=C1/C(=O)NC(=O)N(Cc2ccccc2)C1=O	1.9	-2.2	0.8	11.9	1.3	nt
COc1ccc(CCNCc2cccc(C(F)(F)F)c2)cc1OC	0.3	-2.2	?	19.6	4.4	nt
Nc1c(C(=O)NCc2ccco2)c2nc3ccccc3nc2n1Cc1ccc(F)cc1	16.0	3.1	42.7*	56.6*	74.3*	i
CCCCCn1c(=O)c(C(=O)Nc2nc3ccccc3[nH]2)c(O)c2ccccc21	1.4	-2.6	1.7	15.1	-0.8	nt
COCCCn1c(N)c(C(=O)NCCC(C)C)c2nc3ccccc3nc21	17.0	-2.2	102.9*	50.2*	88.3	i
CCc1nnc(NS(=O)(=O)c2ccc(N=Cc3c(O)n(-c4ccc(Cl)cc4)c(=O)[nH]c3=O)cc2)s1	-9.9	12.9	-1.4	55.6*	-55.5	i
NC(=S)c1cn(C2OC(CO)C(O)C2O)c2ncnc(N)c12 (stereo not given)	35.3	-4.2	10.8	95.3*	11.7	+
O=C1NC(=S)NC(=O)C1=Cc1ccc2c(c1)CCN2CCCCl	12.3	nt	-1.6	79.0*	12.0	+
CCN1CCN(Cc2cc(OC)c(OC)cc2[N+](=O)[O-])CC1	-0.7	-7.4	0.2	-1.7	0.1	nt
O=C(NCC1=C(c2cccc3ccccc23)C[C@@H]2CC[C@H]1N2Cc1ccco1)c1ccncc1	nt	-3.3	nt	nt	nt	nt
CCCn1c(C(=O)c2ccc(OC)cc2)nc2ccccc21	-1.7	-2.0	3.8	18.5	0.8	nt
CCCCCCn1c(N)c(C(=O)NCCN2CCOCC2)c2nc3ccccc3nc21	27.5	nt	70.5*	64.8*	62.2*	i
C[C@]12CCC3C(CC[C@@H]4CC(=O)CC[C@]34C)C1CC[C@@H]2O (stereo not given in full)	nt	-4.9	nt	nt	nt	nt
